# Assay results: ChEMBL document CHEMBL1138488, “Synthesis and biological evaluation of 3,3-difluoropyridine-2,4(1H,3H)-dione and 3-deaza-3-fluorouracil base and nucleoside derivatives” (J Med Chem, 2009)
# Activity calls are given as the source filed them. No cut-off for these calls is given here.
# Columns and labels:
# Human respirovirus 3 = assay: Antiviral activity against Parainfluenza virus type 3 infected in african green monkey Vero cells assessed as inhibition of virus-induced cytopathic effect at <=100 uM; type: functional, organism-based
# In short: (§1)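 Confluent cell monolayers were inoculated with 100 CCID₅₀ of virus, and virus was adsorbed for 1 h. Residual virus was then removed and cells were incubated with serial compound concentrations ([…], ... µM). Cytopathicity was scored once it reached completion in untreated virus-infected control cultures.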
# [1] = tested on: Mammalian orthoreovirus 3; assay: Antiviral activity against Reovirus 3 infected in african green monkey Vero cells assessed as inhibition of virus-induced cytopathic effect at <=100 uM; type: functional, organism-based
# Sindbis virus = assay: Antiviral activity against Sindbis virus infected in african green monkey Vero cells assessed as inhibition of virus-induced cytopathic effect at <=100 uM; type: functional, organism-based; in short: as §1
# Punta Toro virus = assay: Antiviral activity against Punta Toro virus infected in african green monkey Vero cells assessed as inhibition of virus-induced cytopathic effect at <=100 uM; type: functional, organism-based; in short: as §1
# Human betaherpesvirus 5 [2] = assay: Antiviral activity against HCMV AD169 infected in HEL cells assessed as inhibition of virus-induced cytopathic effect at <=100 uM; type: functional, organism-based; in short: as §1
# Human betaherpesvirus 5 [3] = assay: Antiviral activity against HCMV Davis infected in HEL cells assessed as inhibition of virus-induced cytopathic effect at <=100 uM; type: functional, organism-based; in short: as §1
# Human alphaherpesvirus 3 [4] = assay: Antiviral activity against thymidine kinase expressing Varicella zoster virus Oka infected in human HEL cells assessed as inhibition of virus-induced cytopathic effect at <=100 uM; type: functional, organism-based; in short: as §1
# Human alphaherpesvirus 3 [5] = assay: Antiviral activity against thymidine kinase deficient Varicella zoster virus 07/1 infected in human HEL cells assessed as inhibition of virus-induced cytopathic effect at <=100 uM; type: functional, organism-based; in short: as §1
# [6] = tested on: Human immunodeficiency virus 1; assay: Antiviral activity against HIV1 3B replication in human CEM cells assessed as virus-induced giant cell formation at <=100 uM after 4 days; type: functional, organism-based; conditions: CCRF-CEM
# In short: (§2)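 CEM cells (~3 × 10⁵ cells/cm³) were infected with 100 CCID₅₀/mL of HIV-1(III_B) or HIV-2(ROD) and seeded into wells containing compound dilutions. After 4 days at 37 °C, virus-induced giant cell formation was examined microscopically.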
# [7] = tested on: Human immunodeficiency virus 2; assay: Antiviral activity against HIV2 ROD replication in human CEM cells assessed as virus-induced giant cell formation at <=100 uM after 4 days; type: functional, organism-based; conditions: CCRF-CEM; in short: as §2
# [8] = Cytostatic activity against mouse L1210 cells after 2 days by Coulter counting analysis; type: ADME, cell-based
# In short: (§3)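 Murine leukemia L1210 cells were seeded at 50000 cells per well with varying compound concentrations. Viable cell number was counted by Coulter counter after 2 days.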
# [9] = Cytostatic activity against human Molt4/C8 cells after 3 days by Coulter counting analysis; type: ADME, cell-based, MOLT-4
# In short: (§4)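 Molt4/C8 or CEM lymphocytes were seeded at 75000 cells per well with varying compound concentrations. Viable cells were counted by Coulter counter after 3 days. CC₅₀ is the concentration inhibiting cell proliferation by 50%.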
# [10] = Cytostatic activity against human CEM cells after 3 days by Coulter counting analysis; type: cell-based, CCRF-CEM; in short: as §4
# L1210 = assay: Cytostatic activity against mouse L1210 cells at <=500 uM after 2 days by Coulter counting analysis; type: ADME, cell-based; conditions: l1210, 48 h; in short: as §3
# [11] = Cytostatic activity against human Molt4/C8 cells at <=500 uM after 3 days by Coulter counting analysis; type: ADME, cell-based; conditions: molt-4, 72 h; in short: as §4
# CCRF-CEM = assay: Cytostatic activity against human CEM cells at <=500 uM after 3 days by Coulter counting analysis; type: cell-based; conditions: 72 h; in short: as §4
# Human alphaherpesvirus 1 [12] = assay: Antiviral activity against HSV1 KOS infected in HEL cells assessed as virus-induced cytopathic effect at <=100 uM; type: functional, organism-based
# Human alphaherpesvirus 1 [13] = assay: Antiviral activity against acyclovir-resistant […] kinase-deficient HSV1 KOS infected in HEL cells assessed as virus-induced cytopathic effect at <=100 uM; type: functional, organism-based
# Human alphaherpesvirus 2 = assay: Antiviral activity against HSV2 strain G infected in HEL cells assessed as virus-induced cytopathic effect at <=100 uM; type: functional, organism-based
# Vaccinia virus = assay: Antiviral activity against Vaccinia virus infected in HEL cells assessed as inhibition of virus-induced cytopathic effect at <=100 uM; type: functional, organism-based; conditions: Orthopoxvirus vaccinia
# [14] = tested on: Vesicular stomatitis virus; assay: Antiviral activity against Vesicular stomatitis virus infected in HEL cells assessed as inhibition of virus-induced cytopathic effect at <=100 uM; type: functional, organism-based
# [15] = tested on: Vesicular stomatitis virus; assay: Antiviral activity against Vesicular stomatitis virus infected in human HeLa cells assessed as inhibition of virus-induced cytopathic effect at <=100 uM; type: functional, organism-based
# Coxsackievirus B4 = assay: Antiviral activity against Coxsackievirus B4 infected in human HeLa cells assessed as inhibition of virus-induced cytopathic effect at <=100 uM; type: functional, organism-based; in short: as §1
# [16] = tested on: Respiratory syncytial virus; assay: Antiviral activity against Respiratory syncytial virus infected in human HeLa cells assessed as inhibition of virus-induced cytopathic effect at <=100 uM; type: functional, organism-based; in short: as §1
# [17] = tested on: Moloney murine sarcoma virus; assay: Antiviral activity against Moloney sarcoma virus replication infected in mouse […] cells assessed as virus-induced transformation of cells at <=100 uM measured on day 6 postinfection; type: functional, organism-based
# In short: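 Murine C3H/3T3 embryo fibroblasts were grown to confluency and infected with Moloney murine sarcoma virus at 75 focus-forming units. Compound concentrations were then added, and virus-induced transformation was examined microscopically at day 6 postinfection.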
Structure (SMILES),Activity (Human respirovirus 3),Activity [1],Activity (Sindbis virus),Activity (Punta Toro virus),Activity (Human betaherpesvirus 5 [2]),Activity (Human betaherpesvirus 5 [3]),Activity (Human alphaherpesvirus 3 [4]),Activity (Human alphaherpesvirus 3 [5]),Activity [6],Activity [7],Activity (L1210),Activity [11],Activity (CCRF-CEM),Activity (Human alphaherpesvirus 1 [12]),Activity (Human alphaherpesvirus 1 [13]),Activity (Human alphaherpesvirus 2),Activity (Vaccinia virus),Activity [14],Activity [15],Activity (Coxsackievirus B4),also measured
O=c1c(F)c(O)ccn1[C@@H]1O[C@H](CO)[C@@H](O)[C@H]1O,inactive,inactive,inactive,inactive,inactive,inactive,inactive,inactive,inactive,inactive,Not Active,Not Active,Not Active,inactive,inactive,inactive,inactive,inactive,inactive,inactive,CC50 at 48 h [8]: 6.7 µM; CC50 at 72 h [9]: 4.4 µM; CC50 at 72 h [10]: 9.6 µM; Activity [16]: inactive; Activity [17]: inactive
O=C1N([C@@H]2O[C@H](CO)[C@@H](O)[C@H]2O)C=CC(O)(c2ccccc2)C1(F)F (some centres undefined),inactive,inactive,inactive,inactive,inactive,inactive,inactive,inactive,inactive,inactive,Not Active,Not Active,Not Active,inactive,inactive,inactive,inactive,inactive,inactive,inactive,Activity [16]: inactive; Activity [17]: inactive
C#CC1(O)C=CN([C@H]2C[C@H](O)[C@@H](CO)O2)C(=O)C1(F)F (some centres undefined),inactive,inactive,inactive,inactive,inactive,inactive,inactive,inactive,inactive,inactive,Not Active,Not Active,Not Active,inactive,inactive,inactive,inactive,inactive,inactive,inactive,Activity [16]: inactive; Activity [17]: inactive
